Common to all, as to type: functional
Assay [1] relates to B16. The experiment in a line: Antitumor activity against mouse B16 cells allografted in mouse assessed as increase in mouse survival time at 4.9 mg/kg, iv for 4 to 9 days relative to control. In short, it runs like this: (§1)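 Run under NCI protocols 3B131 (B-16 melanocytic melanoma) and 3LL32 (Lewis lung carcinoma) in mice, ten mice per test group. Drug was injected every 4 days, with 20–30 uninjected control animals. Mean or median survival of treated mice over that of controls ×100 was reported as percentage increase in life span.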

For assay [2], the system named is P388. The experiment in a line: Antitumor activity against mouse P388 cells allografted in mouse assessed as increase in mouse survival time at 12.8 mg/kg, iv for 4 to 9 days relative to control. In short, it runs like this: (§2)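 Run under NCI protocols 3LE21 (L1210) and 3PS31 (P388) in mice, six mice per test group. Drug was injected daily for 9 days, with 20–30 uninjected control animals. Mean or median survival time of the treated group was divided by that of controls and multiplied by 100, then reported as percentage increase in life span.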

The test system of assay [3] is L1210. Nature of the assay: Antitumor activity against mouse L1210 cells allografted in mouse assessed as increase in mouse survival time at 12.8 mg/kg, iv for 4 to 9 days relative to control. The procedure, abridged:
as §2

In assay [4] the test system is B16. Nature of the assay: Antitumor activity against mouse B16 cells allografted in mouse assessed as increase in mouse survival time at 14.8 mg/kg, iv for 4 to 9 days relative to control. In short, it runs like this: as §1
Assay [5] concerns L1210. Nature of the assay: Antitumor activity against mouse L1210 cells allografted in mouse assessed as increase in mouse survival time at 4.3 mg/kg, iv for 4 to 9 days relative to control. The procedure, abridged: as §2
Assay [6] deals with L1210. Nature of the assay: Antitumor activity against mouse L1210 cells allografted in mouse assessed as increase in mouse survival time at 0.5 mg/kg, iv for 4 to 9 days relative to control. In short, it runs like this:
as §2

Assay [7] has as its system B16. Nature of the assay: Antitumor activity against mouse B16 cells allografted in mouse assessed as increase in mouse survival time at 43.5 mg/kg, iv for 4 to 9 days relative to control. In short, it runs like this: as §1
A short description of assay [8]: Cytotoxicity against human 9KB cells relative to camptothecin.
The test system of assay [9] is Lewis lung carcinoma cell line. Nature of the assay: Antitumor activity against mouse LLC cells allografted in mouse assessed as increase in mouse survival time at 48 mg/kg, iv for 4 to 9 days relative to control. In short, it runs like this:
as §1

Assay [10] deals with P388. The experiment in a line: Cytotoxicity against mouse P388 cells. The conditions noted are these: Mus musculus, P388; read-out: ED50 (the source's name).
The test system of assay [11] is Lewis lung carcinoma cell line. Nature of the assay: Antitumor activity against mouse LLC cells allografted in mouse assessed as increase in mouse survival time at 4 mg/kg, iv for 4 to 9 days relative to control. In short, it runs like this:
as §1

Assay [12] relates to P388. The experiment in a line: Antitumor activity against mouse P388 cells allografted in mouse assessed as increase in mouse survival time at 0.5 mg/kg, iv for 4 to 9 days relative to control. In short, it runs like this: as §2
In assay [13] the test system is P388. The experiment in a line: Cytotoxicity against mouse P388 cells relative to camptothecin.
Assay [14] in a line: Cytotoxicity against human 9KB cells.
Assay [15] relates to P388. The experiment in a line: Antitumor activity against mouse P388 cells allografted in mouse assessed as increase in mouse survival time at 4.3 mg/kg, iv for 4 to 9 days relative to control. In short, it runs like this:
as §2

The test system of assay [16] is L1210. Nature of the assay: Antitumor activity against mouse L1210 cells allografted in mouse assessed as increase in mouse survival time at 1.4 mg/kg, iv for 4 to 9 days relative to control. The procedure, abridged:
as §2

The subject of assay [17] is P388. Nature of the assay: Antitumor activity against mouse P388 cells allografted in mouse assessed as increase in mouse survival time at 1.4 mg/kg, iv for 4 to 9 days relative to control. In short, it runs like this: as §2
Assay [18] has as its system Lewis lung carcinoma cell line. The experiment in a line: Antitumor activity against mouse LLC cells allografted in mouse assessed as increase in mouse survival time at 15.7 mg/kg, iv for 4 to 9 days relative to control. The procedure, abridged:
as §1

The term T/C denotes the ratio of treated to control. With `CC[C@@](O)(C(=O)NC(C)C)c1cc2n(c(=O)c1COC(C)=O)Cc1cc3ccccc3nc1-2`, the T/C in the assay with B16 [1] turned out to be 100%; in the assay with P388 [2], 97%; in the assay on L1210 [3], 105%; in the assay with B16 [4], 105%; in the assay with L1210 [5], 147%; in the assay on L1210 [6], 110%. Besides, the T/C with B16 [7] stood at 114%; in assay [9], 156%; in assay [11], 147%; in the assay on P388 [12] it was 126%; in the assay on P388 [15], 173%; with L1210 [16], 116%. For the same compound, the figures for the T/C (in the assay with P388 [17]; in assay [18]) were 126% and 166%, respectively. The Activity in assay [8] was 2.8%; in the assay on P388 [13], 0.08%. Besides, in the assay on P388 [10], the EC50 stood at 7.4 µM. Further, the ED50 in [14] was 7.8 ×10⁻⁴ umol/ml.

For the origin of these results see ChEMBL document CHEMBL3228024, “Prodrug analogues of the antitumor alkaloid camptothecin” (1979).
